Experimental data gathered from unrelated publications.
Protocols differ between the studies behind these lines.
Target: Ephrin type-A receptor 5 (EPHA5, Homo sapiens, UniProt P54756)

SMILES	observed	mode	technique	concentration	endpoint	result
Cn1cncc1[C@@](O)(COc1ccc(C#N)cc1-c1ccc(OC(F)(F)F)cc1)c1ccc(C#N)cc1	cell-free assay	–	competition with immobilised ligand	1 µM	remaining binding	67%
C#Cc1n[nH]c2c(-c3cn([C@@H](C)c4ccccc4)c(=O)[nH]c3=O)cc(F)cc12	enzyme activity	inhibitor	–	0.1 µM	inhibition	5.4%
Cn1cc(-c2cc(F)cc(N3CCn4c(cc5c4CCCC5)C3=O)c2CO)cc(Nc2ccc(N3CCN(C4COC4)CC3)cn2)c1=O	enzyme activity	inhibitor	–	0.1 µM	inhibition	11%
CC(C)(C)c1cc(C=C(C#N)C#N)cc(Br)c1O	enzyme activity	inhibitor	–	0.5 µM	remaining activity	106%
C#Cc1n[nH]c2c(-c3cn([C@@H](C)c4ccccn4)c(=O)[nH]c3=O)cc(F)cc12	enzyme activity	inhibitor	–	0.1 µM	inhibition	8.9%
Cn1cc(-c2cccc(N3CCc4c(sc5c4CC(C)(C)C5)C3=O)c2CO)cc(Nc2ccncn2)c1=O	enzyme activity	inhibitor	–	1 µM	inhibition	1%
O=c1[nH]c2ccccc2n1C1CCN(Cc2ccc(-c3[nH]c4cc5ncnc5cc4nc3-c3ccccc3)cc2)CC1	cell-free assay	–	–	0.5 µM	remaining signal	102%
COc1ncccc1-c1cnn2ccc(N3CCN(C(=O)OC(C)C)CC3)nc12	binding	–	competition with immobilised ligand	1 µM	remaining binding	100%
Cc1nn(C)cc1-c1nc2c(N3CCN(Cc4ccc(Cl)cc4)CC3)c(Cl)cnc2[nH]1	binding	–	competition with immobilised ligand	1 µM	remaining binding	100%
COc1cc(Nc2ncc(F)c(Nc3ccc4c(n3)NC(=O)C(C)(C)O4)n2)cc(OC)c1OC	binding	–	competition with immobilised ligand	10 µM	inhibition	64%
